Reference: ChEMBL document CHEMBL2163314, “Potent aminocyclitol glucocerebrosidase inhibitors are subnanomolar pharmacological chaperones for treating gaucher disease” (J Med Chem, 2012)
Active and inactive are the calls of the source. The calls are words filed in the database; no cut-off is given here.

Key:
[1] = test system: Saccharomyces cerevisiae; assay: Inhibition of bakers yeast alpha-glucosidase at100 uM
[2] = target: T1, Non-lysosomal glucosylceramidase (Mus musculus) (UniProt Q69ZF3); assay: Inhibition of GBA2 activity in mouse tissue homogenate at 50 uM
T1 sequence (whole entry): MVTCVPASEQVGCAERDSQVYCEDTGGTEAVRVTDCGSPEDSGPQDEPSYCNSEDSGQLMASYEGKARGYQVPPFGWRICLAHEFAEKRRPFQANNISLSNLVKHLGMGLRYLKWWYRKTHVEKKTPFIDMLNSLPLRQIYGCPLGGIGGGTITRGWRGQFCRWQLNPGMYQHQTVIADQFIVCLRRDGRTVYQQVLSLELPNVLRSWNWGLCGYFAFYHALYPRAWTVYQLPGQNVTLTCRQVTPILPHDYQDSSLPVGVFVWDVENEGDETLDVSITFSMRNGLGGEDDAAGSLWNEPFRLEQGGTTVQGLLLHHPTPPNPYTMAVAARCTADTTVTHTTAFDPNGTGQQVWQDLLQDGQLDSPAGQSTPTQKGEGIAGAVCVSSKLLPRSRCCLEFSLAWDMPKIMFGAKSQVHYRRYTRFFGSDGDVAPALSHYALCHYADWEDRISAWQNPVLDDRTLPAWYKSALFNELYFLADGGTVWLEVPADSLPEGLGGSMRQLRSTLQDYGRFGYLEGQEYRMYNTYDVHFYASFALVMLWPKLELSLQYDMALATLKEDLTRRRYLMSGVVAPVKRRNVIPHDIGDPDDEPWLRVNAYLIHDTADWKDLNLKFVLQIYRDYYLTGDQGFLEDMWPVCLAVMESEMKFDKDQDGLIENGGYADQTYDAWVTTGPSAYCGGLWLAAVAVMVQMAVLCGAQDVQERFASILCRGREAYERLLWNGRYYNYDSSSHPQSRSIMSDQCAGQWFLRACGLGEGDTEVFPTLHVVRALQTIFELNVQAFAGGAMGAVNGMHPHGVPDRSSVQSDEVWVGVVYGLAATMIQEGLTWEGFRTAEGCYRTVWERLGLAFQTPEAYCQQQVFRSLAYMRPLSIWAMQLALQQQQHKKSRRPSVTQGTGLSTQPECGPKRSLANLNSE
Outline: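 Mouse tissue homogenates were used to separate nonlysosomal GBA2 from lysosomal GCase β-glucosidase activity. Compounds were screened at 50 and 5 μM with 3 mM substrate. Two independent experiments, each run in duplicate.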

[3] = target: Lysosomal alpha-glucosidase (Homo sapiens) (UniProt P10253); assay: Inhibition of lysosomal alpha-glucosidase in human fibroblast at 50 uM after 24 hrs
Outline: (§1)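 Wild-type human fibroblasts (DMEM, 10% FBS, passages 14–30) were plated overnight, then exposed to compound in fresh medium for 24 h at 37 °C, 5% CO2. Lysosomal enzyme activity was then assayed in intact monolayers after the medium was removed. Triplicate determinations.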

[4] = target: T2, Alpha-galactosidase A (Homo sapiens) (UniProt P06280); assay: Inhibition of lysosomal alpha-galactosidase in human fibroblast at 50 uM after 24 hrs; outline: as §1
T2 sequence (whole entry): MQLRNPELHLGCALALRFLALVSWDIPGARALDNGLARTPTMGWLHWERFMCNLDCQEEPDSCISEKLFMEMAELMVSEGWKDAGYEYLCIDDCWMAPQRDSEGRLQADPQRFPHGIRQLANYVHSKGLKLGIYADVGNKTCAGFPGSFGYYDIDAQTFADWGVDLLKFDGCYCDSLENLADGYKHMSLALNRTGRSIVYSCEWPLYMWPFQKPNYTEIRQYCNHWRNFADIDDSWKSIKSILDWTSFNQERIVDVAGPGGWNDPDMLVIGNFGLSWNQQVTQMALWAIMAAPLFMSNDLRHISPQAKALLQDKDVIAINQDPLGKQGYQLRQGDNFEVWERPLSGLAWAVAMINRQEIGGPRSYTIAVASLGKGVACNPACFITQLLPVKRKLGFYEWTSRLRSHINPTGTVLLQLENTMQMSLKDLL

[5] = target: T3, Beta-galactosidase (Homo sapiens) (UniProt P16278); assay: Inhibition of lysosomal beta-galactosidase in human fibroblast at 5 uM after 24 hrs
T3 sequence (whole entry): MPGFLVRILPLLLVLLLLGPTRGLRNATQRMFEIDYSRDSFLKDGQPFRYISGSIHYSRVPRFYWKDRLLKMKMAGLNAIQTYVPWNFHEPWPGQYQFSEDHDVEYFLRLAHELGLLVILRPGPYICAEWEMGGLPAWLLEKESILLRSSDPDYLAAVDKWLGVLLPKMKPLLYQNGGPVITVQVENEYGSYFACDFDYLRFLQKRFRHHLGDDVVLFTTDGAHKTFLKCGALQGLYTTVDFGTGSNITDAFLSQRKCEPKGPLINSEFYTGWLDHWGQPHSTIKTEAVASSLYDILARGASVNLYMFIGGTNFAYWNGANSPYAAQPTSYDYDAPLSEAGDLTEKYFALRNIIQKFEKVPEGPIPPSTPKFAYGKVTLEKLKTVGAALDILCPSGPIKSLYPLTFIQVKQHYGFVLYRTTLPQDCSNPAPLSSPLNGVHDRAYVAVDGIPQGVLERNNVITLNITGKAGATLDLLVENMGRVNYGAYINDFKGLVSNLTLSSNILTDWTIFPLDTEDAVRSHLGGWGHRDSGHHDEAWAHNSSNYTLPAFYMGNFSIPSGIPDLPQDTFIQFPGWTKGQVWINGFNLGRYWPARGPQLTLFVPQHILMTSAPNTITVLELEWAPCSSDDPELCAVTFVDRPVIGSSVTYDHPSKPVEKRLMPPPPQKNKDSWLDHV

[6] = target: T2, Alpha-galactosidase A (Homo sapiens); assay: Inhibition of lysosomal alpha-galactosidase in human fibroblast at 5 uM after 24 hrs
[7] = target: T4, Beta-galactosidase (Bos taurus) (UniProt Q58D55); assay: Inhibition of bovine liver beta-galactosidase at 100 uM
T4 sequence (whole entry): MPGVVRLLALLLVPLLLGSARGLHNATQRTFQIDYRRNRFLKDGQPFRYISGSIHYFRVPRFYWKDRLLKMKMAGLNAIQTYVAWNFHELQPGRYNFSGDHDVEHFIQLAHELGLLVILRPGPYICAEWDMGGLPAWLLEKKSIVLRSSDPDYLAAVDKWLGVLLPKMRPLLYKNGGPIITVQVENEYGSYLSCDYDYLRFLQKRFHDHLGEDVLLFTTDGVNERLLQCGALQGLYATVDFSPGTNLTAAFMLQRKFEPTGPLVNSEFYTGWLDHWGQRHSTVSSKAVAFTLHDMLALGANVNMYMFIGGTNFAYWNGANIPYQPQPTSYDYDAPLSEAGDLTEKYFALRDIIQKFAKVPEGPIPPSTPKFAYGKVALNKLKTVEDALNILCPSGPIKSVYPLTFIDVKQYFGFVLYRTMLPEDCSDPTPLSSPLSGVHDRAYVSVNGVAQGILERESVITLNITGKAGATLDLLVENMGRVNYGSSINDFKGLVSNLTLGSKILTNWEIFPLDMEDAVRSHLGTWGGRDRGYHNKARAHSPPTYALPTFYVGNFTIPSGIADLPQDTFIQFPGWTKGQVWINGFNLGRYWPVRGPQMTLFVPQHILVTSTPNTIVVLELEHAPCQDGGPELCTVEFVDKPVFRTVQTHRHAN

Row | inhibition [5] | inhibition [6] | inhibition [7] | SMILES | inhibition [1] | inhibition [2] | inhibition [3] | inhibition [4]
1 |  |  |  | CCCCCCCCCN[C@H]1[C@H](O)[C@@H](O)[C@H](O)[C@@H](O)[C@@H]1O | inactive | Active | inactive | inactive
2 | < 16% | < 16% |  | CCCCCCCCCN[C@H]1[C@H](O)[C@@H](O)[C@H](O)[C@@H](O)[C@@H]1OCCCCCCCCC.Cl | inactive | Active |  | 
3 | < 16% | < 16% |  | CCCCCCCCCN(CCCCCCCCC)[C@@H]1[C@H](O)[C@H](O)[C@@H](O)[C@H](O)[C@H]1O.Cl | inactive | Active |  | 
4 | inactive | inactive | 74% | CCCCCCCCCN[C@H]1[C@H](O)[C@@H](O)[C@H](O)[C@@H](O)[C@H]1OCCCCCCCCC.Cl | inactive | Active |  | 
5 |  |  | 74% | CCCCCCCCCO[C@H]1[C@@H](N)[C@H](O)[C@@H](O)[C@H](O)[C@H]1O.Cl | inactive | Active | inactive | inactive
6 |  |  |  | CCCCCCCCCN[C@H]1[C@H](O)[C@@H](O)[C@H](O)[C@@H](O)[C@H]1OC.Cl | inactive | Active | inactive | inactive
7 |  |  |  | CCCCCCCCCN[C@@H]1[C@H](O)[C@H](O)[C@@H](O)[C@H](O)[C@H]1O.Cl | inactive | Active | inactive | inactive
8 |  |  |  | CCCCCCCCCN[C@H]1[C@H](O)[C@@H](O)[C@H](O)[C@@H](O)[C@@H]1OC.Cl | inactive | Active | inactive | inactive

Row | SMILES | inhibition [5] | inhibition [6] | inhibition [7] | inhibition [1] | inhibition [2] | inhibition [3] | inhibition [4]
9 | CCCCCCCCCN[C@@H]1[C@H](O)[C@@H](O)[C@H](O)[C@@H](O)[C@@H]1O |  |  | 74% | inactive | 92% | inactive | inactive
